ChEMBL document CHEMBL1128506, “Synthesis and dopaminergic activity of pyridine analogs of 5-hydroxy-2-(di-n-propylamino)tetralin” (J Med Chem, 1995)

Key:
D(2) dopamine receptor [1] = molecular target: T1, D(2) dopamine receptor (Homo sapiens, UniProt P14416); test: In vitro binding affinity is the ability to displace [3H]N-0437 from human Dopamine receptor D2 expressed in CHO-K1 cells; type: cell-based
D(2) dopamine receptor [2] = molecular target: T1, D(2) dopamine receptor; test: In vitro binding affinity is the ability to displace [3H]spiperone from human Dopamine receptor D2 expressed in CHO-K1 cells; type: cell-based
D(3) dopamine receptor [3] = molecular target: T2, D(3) dopamine receptor (Homo sapiens, UniProt P35462); test: In vitro binding affinity is the ability to displace [3H]spiperone from human Dopamine receptor D3 expressed in CHO-K1 cells; type: cell-based
Procedure, shortened: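 CHO-K1 cells stably expressing human D3 receptor, grown in F-12 medium with 10% fetal bovine serum under humidified 5% CO2/95% air.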

Mus musculus [4] = test: Inhibition of locomotor activity(LMA) in mouse after ip administration of the compound; type: functional
Procedure, shortened: (§1)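 Mice given compound ip, then tested immediately for 1 h in darkened cylindrical photobeam chambers. Activity expressed as percent inhibition relative to vehicle-treated animals.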

Rattus norvegicus [5] = test: Percent reversal of the increase on DOPA levels in the striatum of GBL-treated rats administered ip with 10 mg/kg of compound; type: functional; settings: route intraperitoneal
Procedure, shortened: (§2)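 Male Long-Evans rats received compound 1 h before sacrifice. GBL (750 mg/kg ip) and the decarboxylase inhibitor NSD 1015 (100 mg/kg ip) were given 30 min before sacrifice. Striatal DOPA was measured by HPLC with electrochemical detection. Result reported as percent reversal of the GBL-induced DOPA increase, n = 4.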

D(3) dopamine receptor [6] = molecular target: T2, D(3) dopamine receptor; test: In vitro binding affinity is the ability to displace [3H]spiperone from human Dopamine receptor D3 expressed in CHO-K1 cells.; type: cell-based
Mus musculus [7] = test: Inhibition of locomotor activity(LMA) in mouse after ip administration of the compound.; type: functional; procedure, shortened: as §1
Rattus norvegicus [8] = test: Percent reversal of the increase on DOPA levels in the striatum of GBL-treated rats administered ip with 10 mg/kg of compound.; type: functional; settings: route intraperitoneal; procedure, shortened: as §2
Rattus norvegicus [9] = test: Inhibition of locomotor activity(LMA) in rat after sc administration of the compound.
Rattus norvegicus [10] = test: as above; remark: listed apart in the source

T1 sequence (P14416 whole entry): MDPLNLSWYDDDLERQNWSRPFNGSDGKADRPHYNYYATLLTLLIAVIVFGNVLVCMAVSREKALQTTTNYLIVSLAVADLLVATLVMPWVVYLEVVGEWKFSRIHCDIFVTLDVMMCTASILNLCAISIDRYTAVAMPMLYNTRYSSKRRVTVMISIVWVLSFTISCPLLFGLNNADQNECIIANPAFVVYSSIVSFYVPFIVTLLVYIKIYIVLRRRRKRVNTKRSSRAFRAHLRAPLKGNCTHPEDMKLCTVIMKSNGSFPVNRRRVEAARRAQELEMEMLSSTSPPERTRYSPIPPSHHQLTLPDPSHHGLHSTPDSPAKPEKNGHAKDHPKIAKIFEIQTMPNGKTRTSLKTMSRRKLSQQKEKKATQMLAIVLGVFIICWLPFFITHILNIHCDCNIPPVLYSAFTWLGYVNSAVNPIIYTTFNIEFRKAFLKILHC
T2 sequence (P35462 whole entry): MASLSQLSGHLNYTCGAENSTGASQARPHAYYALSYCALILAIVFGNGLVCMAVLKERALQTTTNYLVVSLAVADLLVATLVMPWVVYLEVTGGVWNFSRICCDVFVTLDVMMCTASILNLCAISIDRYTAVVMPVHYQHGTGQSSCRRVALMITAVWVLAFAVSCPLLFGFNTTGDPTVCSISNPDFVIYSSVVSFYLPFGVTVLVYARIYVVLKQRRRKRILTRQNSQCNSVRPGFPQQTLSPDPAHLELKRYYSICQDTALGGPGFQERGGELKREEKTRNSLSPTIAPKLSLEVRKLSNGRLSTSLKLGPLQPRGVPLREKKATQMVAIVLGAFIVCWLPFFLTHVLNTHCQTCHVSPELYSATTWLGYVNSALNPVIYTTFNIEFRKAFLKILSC

SMILES	Ki (D(2) dopamine receptor [1])	Ki (D(2) dopamine receptor [2])	Ki (D(3) dopamine receptor [3])	ED50 (Mus musculus [4])	Decrease (Rattus norvegicus [5])	Ki (D(3) dopamine receptor [6])	ED50 (Mus musculus [7])	Decrease (Rattus norvegicus [8])	ED50 (Rattus norvegicus [9])	Inhibition (Rattus norvegicus [10])
CCCN(CCC)C1CCc2nc(N)sc2C1 (centres undefined)	57 nM	462 nM	1.9 nM	> 30 mg/kg	88%					
CCCN(CCC)C1CCc2ncccc2C1 (centres undefined)	466 nM	272 nM				4.97 nM	0.08 mg/kg	86%	0.01 mg/kg	
CCCN(CCC)C1CCc2c(O)cccc2C1 (centres undefined) [5-OH-DPAT]							0.01 mg/kg	70%	0.004 mg/kg	
CCCN(CCC)C1CCc2cc(OC)ccc2C1 (centres undefined)	3940 nM	> 10000 nM				366 nM				
CCCN(CCC)C1CCc2nc(N)ccc2C1 (centres undefined)	5 nM	17.1 nM				0.87 nM	0.25 mg/kg	86%	0.05 mg/kg	
CCCN(CCC)C1CCc2nc(OC)ccc2C1 (centres undefined)	1200 nM	> 3330 nM				158 nM	> 30 mg/kg	62%		
CCCN(CCC)C1CCc2n[nH]cc2C1 (centres undefined)	523 nM	> 3330 nM	36 nM				0.64 mg/kg	91%		45%
